# Assay outcomes from PubChem BioAssay.
# This is one part of a sample in which hits are shown more often than they occur.
# GASC1 inh – inhibitors of GASC-1 (KDM4C) histone demethylase, primary screen, biochemical, single concentration HTS; GST-KDM4C 2-372, H3K9me3 peptide, LANCE TR-FRET; inhibition, % at 12.5 µM; actives 0.15% (n = 96,000); AID 720574, 2013;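 active = mean replicate inhibition above about 25%, with at least 55% of replicates also reaching it, limit read from the data, passing the limit was not always enough; inconclusive = only one of those two conditions met; inactive = neither condition met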
# Target sequence (Q9H3R0 2-372 limits assumed): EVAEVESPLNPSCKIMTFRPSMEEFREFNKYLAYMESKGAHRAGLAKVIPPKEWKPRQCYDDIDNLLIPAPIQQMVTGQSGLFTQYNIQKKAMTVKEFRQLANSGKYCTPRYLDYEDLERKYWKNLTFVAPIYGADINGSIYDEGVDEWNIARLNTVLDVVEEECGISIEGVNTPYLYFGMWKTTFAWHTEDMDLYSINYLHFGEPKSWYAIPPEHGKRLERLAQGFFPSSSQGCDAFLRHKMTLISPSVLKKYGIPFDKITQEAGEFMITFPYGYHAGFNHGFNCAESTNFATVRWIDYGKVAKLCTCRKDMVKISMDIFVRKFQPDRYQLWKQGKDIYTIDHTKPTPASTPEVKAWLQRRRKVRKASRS
#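 Material: GST-tagged GASC-1 (JMJD2C) catalytic fragment, aa 2-372 / Quantity: enzyme final amount 10 nM / Medium: HEPES buffer, pH 7.5, plus ascorbate / Doses: one test concentration per compound / Incubation: 30 min reaction, 60 min detection, RT / Measured by: LANCE TR-FRET / Read-out: inhibition from TR-FRET ratio decrease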
# IDH1 R132H inh – inhibitors of IDH1 R132H reductase, primary screen, biochemical, plate reader, single point; AID 624101, 2012; diaphorase/resazurin fluorescence, 60 min; actives 0.18% (n = 70,000); inhibition, % at 10 µM; in the data active = inhibition above about 34%; inconclusive = no clear call, values can overlap the other calls; inactive = below about 11%;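 also: 0% = DMSO and 100% = no enzyme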
# Target sequence (O75874 whole entry R132H): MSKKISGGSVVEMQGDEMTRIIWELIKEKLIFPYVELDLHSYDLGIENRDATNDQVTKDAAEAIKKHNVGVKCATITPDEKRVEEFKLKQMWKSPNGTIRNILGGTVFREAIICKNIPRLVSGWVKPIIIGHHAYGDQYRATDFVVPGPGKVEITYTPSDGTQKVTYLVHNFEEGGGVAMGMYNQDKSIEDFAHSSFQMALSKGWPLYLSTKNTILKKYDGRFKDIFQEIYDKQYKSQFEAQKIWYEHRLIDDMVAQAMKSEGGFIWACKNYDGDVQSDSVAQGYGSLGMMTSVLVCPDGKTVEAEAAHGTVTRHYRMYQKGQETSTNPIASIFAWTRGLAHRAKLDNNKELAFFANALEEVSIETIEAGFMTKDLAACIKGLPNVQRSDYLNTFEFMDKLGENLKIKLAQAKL
# T cruzi growth-1 – T. cruzi intracellular proliferation inhibitors, primary screen, cell-based, beta-gal Tulahuen parasites, NIH3T3 host, luminescence | T. cruzi beta-gal in NIH3T3, GalScreen luminescence, 90 h | inhibition, % at 8.34 µM | actives 5.9% (n = 77,000) | AID 624255, 2012;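 active = mean inhibition above about 93%, with at least 55% of replicates each passing it, limit read from the data, passing the limit was not always enough; inconclusive = only one of those two conditions holds; inactive = neither condition holds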
# T cruzi growth-2 – T. cruzi intracellular proliferation inhibitors, confirmation, cell-based, NIH3T3 host, beta-gal parasite, luminescence, cherry-pick | shares compounds with T cruzi growth-1 | T. cruzi beta-gal in NIH3T3, GalScreen luminescence, 90 h | inhibition, % at 8.35 µM | actives 72% (n = 5,600);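 active = mean replicate inhibition above about 95% and at least 55% of replicates individually reaching it, limit read from the data; inconclusive = only one of the two criteria is met; inactive = neither criterion is met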
# T cruzi growth-3 – inhibitors of intracellular T. cruzi replication, confirmation, NIH3T3 host cells, beta-gal parasites, cherry-pick, set 2; inhibition, % at 2.09 µM; T. cruzi beta-gal in NIH3T3, GalScreen luminescence, 90 h; AID 651740, 2012; actives 21% (n = 5,600); shares compounds with T cruzi growth-1;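 active = mean inhibition above about 95%, with at least 55% of replicates also reaching it, limit read from the data; inconclusive = meets just one of the two conditions; inactive = meets neither condition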;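 also: plate controls were neutral control median for no effect and positive control median for full effect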
# NIH3T3 tox – cytotoxicity in mouse NIH/3T3 fibroblasts, confirmation, cytotoxicity control for T. cruzi proliferation inhibitor project, cell-based, cherry-pick, single point; shares compounds with T cruzi growth-1; NIH/3T3 viability, CellTiter-Glo ATP luminescence, 90 h; cytotoxicity (signal decrease), % at 8.35 µM; actives 14% (n = 5,600); AID 651742, 2012;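 active = mean signal decrease across replicates above about 35% based on untreated-well scatter, with enough replicates individually passing, limit read from the data; inconclusive = no rule stated though some were filed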;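 also: 0% = median of neutral control wells and 100% = median of positive control wells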
# NIH3T3 tox 2 – NIH/3T3 fibroblast cytotoxicity, confirmation, cytotoxicity control, cell-based, cherry-pick, single point, set 2 | shares compounds with T cruzi growth-1 | NIH/3T3 viability, CellTiter-Glo ATP luminescence, 90 h | inhibition, % at 24.9 µM | actives 56% (n = 5,600);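 active = mean loss of cell viability signal at or above a set limit, and enough replicates individually reaching it; inconclusive = meets only the mean limit or only the replicate share; inactive = meets neither condition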;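 also: 0% = median of neutral control wells and 100% = median of positive control wells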
# Numbers without * were called inactive; ? = inconclusive; . = no result shown.
SMILES,GASC1 inh,IDH1 R132H inh,T cruzi growth-1,T cruzi growth-2,T cruzi growth-3,NIH3T3 tox,NIH3T3 tox 2
COc1cccc(C#Cc2ccc3c(c2)O[C@@H](CN(C)S(=O)(=O)c2ccccc2F)[C@H](C)CN([C@H](C)CO)S3(=O)=O)c1,6.0,-1.0,121.4*,107.4*,94.9,-0.7,44.7*
C[C@H](CO)N1C[C@H](C)[C@H](CN(C)CC2CCOCC2)Oc2cc(Br)ccc2S1(=O)=O,1.7,.,38.5,.,.,.,.
CCCC#Cc1ccc2c(c1)O[C@H](CN(C)Cc1ccncc1)[C@@H](C)CN([C@@H](C)CO)S2(=O)=O,21.9,0.6,121.4*,105.6*,100.6*,42.2*,104.0*
COCC(=O)Nc1ccc2c(c1)OC[C@@H](C)N(Cc1cc(F)ccc1F)C[C@@H](C)[C@@H](OC)CN(C)C2=O,-1.8,-0.3,40.2,.,.,.,.
C[C@H](CO)N1C[C@H](C)[C@H](CN(C)Cc2ccncc2)Oc2cc(-c3cccnc3)ccc2S1(=O)=O,4.1,25.8,67.3,.,.,.,.
C[C@H](CO)N1C[C@H](C)[C@H](CN(C)Cc2ccc(Oc3ccccc3)cc2)Oc2ccc(N(C)C)cc2C1=O,-0.8,0.7,98.1*,?,8.3,-6.2,101.4*
CN1C(=O)c2cc(NC(=O)C3CCCC3)ccc2OC[C@@H]2O[C@@H](CC(=O)NCC3CC3)CC[C@@H]21,1.3,.,-32.1,.,.,.,.
C[C@H](CO)N1C[C@H](C)[C@H](CN(C)Cc2cccnc2)Oc2cc(C3=CCCC3)ccc2S1(=O)=O,1.2,.,81.4,.,.,.,.
COc1ccc(-c2ccc3c(c2)[C@H]2[C@H](CCN2S(=O)(=O)C2=NC(C)C=N2)[C@@H](CO)N3C)cc1 (stereo not given in full),0.6,.,101.0*,104.2*,105.5*,-15.7,-26.1
C[C@@H]1CN([C@@H](C)CO)C(=O)c2cc(/C=C/c3ccccc3)cnc2O[C@@H]1CN(C)Cc1ccncc1,-2.2,0.0,67.7,.,.,.,.
CO[C@@H]1CN(C)C(=O)c2cc(NS(C)(=O)=O)ccc2OC[C@H](C)N(C(=O)C2CCCC2)C[C@@H]1C,0.4,-0.6,-18.0,.,.,.,.
CCC(=O)N1C[C@H](C)[C@@H](OC)CN(C)C(=O)c2cc(NC(=O)NC(C)C)ccc2OC[C@@H]1C,-0.3,-0.1,1.0,.,.,.,.
C[C@@H]1CN([C@H](C)CO)C(=O)c2cc(NS(=O)(=O)c3ccc(Cl)cc3)ccc2O[C@@H](C)CCCCO[C@@H]1CN(C)C(=O)CCC(F)(F)F,-0.2,.,99.1*,82.3,52.2,16.4,71.0*
C[C@@H]1CN([C@@H](C)CO)S(=O)(=O)c2ccc(C3=CCCC3)cc2O[C@@H]1CN(C)C(=O)c1ccccc1,-2.1,0.4,100.0*,113.6*,86.4,13.2,17.7
C[C@@H]1CN([C@@H](C)CO)C(=O)c2c(c3ccccc3n2C)-c2ccccc2CO[C@H]1CN(C)C,-1.3,-1.5,?,?,43.9,16.4,30.9
N#C[C@H]1[C@@H](c2ccc(-c3ccccc3)cc2)[C@@H](CO)N1S(=O)(=O)Cc1ccccc1,-1.0,.,90.9,.,.,.,.
O=C(COc1ccc(C(=O)Nc2ccc(F)cc2)cc1)Nc1ccccc1C(F)(F)F,.,0.3,.,.,.,.,.
Cc1ccc(S(=O)(=O)N(C)C[C@H]2OCCCC[C@@H](C)Oc3ccc(NC(=O)C4CCCCC4)cc3C(=O)N([C@H](C)CO)C[C@H]2C)cc1,0.1,.,46.7,.,.,.,.
COc1cccc(C#Cc2ccc3c(c2)O[C@@H](CN(C)S(=O)(=O)c2ccccc2F)[C@H](C)CN([C@@H](C)CO)S3(=O)=O)c1,-1.9,1.1,122.6*,109.5*,98.4*,23.2,41.9*
COc1ccc(-c2ccc([C@@H]3[C@@H](CO)N(C(=O)c4cccnc4)[C@H]3C#N)cc2)cc1,-0.9,.,96.2*,63.5,-13.2,-18.3,11.3
CS(=O)(=O)N1CCCCN2[C@H](CO)[C@H](c3ccc(C#Cc4ccccn4)cc3)[C@@H]2C1,-0.3,.,113.0*,88.6,48.2,0.4,12.4
C[C@@H]1CN([C@H](C)CO)S(=O)(=O)c2ccc(C#CCN(C)C)cc2O[C@@H]1CN(C)Cc1ccncc1,5.3,5.4,24.6,.,.,.,.
C[C@H]1CCCCO[C@H](CN(C)C(=O)NC2CCCCC2)[C@@H](C)CN([C@@H](C)CO)C(=O)c2cc(NC(=O)Nc3ccccc3)ccc2O1,6.8,.,91.6,.,.,.,.
CCCC(=O)Nc1ccc2c(c1)OC[C@H](C)N(Cc1cccc(F)c1)C[C@H](C)[C@@H](OC)CN(C)C2=O,1.4,.,.,.,.,.,.
C/C=C/c1cnc2c(c1)C(=O)N([C@@H](C)CO)C[C@@H](C)[C@H](CN(C)C(=O)Nc1ccc(OC)cc1)O2,0.2,-0.6,-5.5,.,.,.,.
SMILES,GASC1 inh,IDH1 R132H inh,T cruzi growth-1,T cruzi growth-2,T cruzi growth-3,NIH3T3 tox,NIH3T3 tox 2
Cc1ccccc1-c1ccc([C@H]2[C@@H](CO)N3CCCCN(C(=O)Nc4ccccc4)C[C@@H]23)cc1,-3.8,.,-6.3,.,.,.,.
COc1ccc(S(=O)(=O)N(C)C[C@H]2Oc3ccc(NC(=O)Cn4cnnn4)cc3C(=O)N([C@H](C)CO)C[C@@H]2C)cc1,-1.0,-4.6,-79.7,.,.,.,.
COc1ccc(NC(=O)Nc2ccc3c(c2)C(=O)N([C@@H](C)CO)C[C@H](C)[C@@H](CN(C)S(=O)(=O)c2ccc(C)cc2)OCCCC[C@H](C)O3)cc1,5.6,5.5,101.8*,104.9*,34.1,-2.5,4.0
Cc1ccc(S(=O)(=O)Nc2cccc3c2O[C@@H](CN(C)Cc2ccc(Cl)c(Cl)c2)[C@@H](C)CN([C@H](C)CO)C3=O)cc1,1.2,.,58.4,.,.,.,.
COc1ccc(S(=O)(=O)N(C)CC(=O)Nc2cc(Cl)cc(Cl)c2)cc1,.,0.2,.,.,.,.,.
C[C@@H]1CN([C@H](C)CO)C(=O)c2cc(NC(=O)C3CCCCC3)ccc2O[C@@H](C)CCCCO[C@H]1CN(C)S(=O)(=O)c1ccc(Cl)cc1,1.1,.,101.9*,106.0*,62.3,17.1,70.4*
COc1ccccc1-c1ccc([C@H]2[C@@H](CO)N(C(=O)C3CCC3)[C@H]2C#N)cc1,-1.2,-0.1,98.7*,29.7,-26.2,12.1,-6.0
CC(C)NC(=O)Nc1ccc2c(c1)C(=O)N([C@H](C)CO)C[C@@H](C)[C@@H](CN(C)S(=O)(=O)c1ccc(Cl)cc1)OCCCC[C@@H](C)O2,0.0,0.9,98.0*,96.0*,13.2,3.4,24.0*
C[C@H](CO)N1C[C@H](C)[C@H](CN(C)C(=O)C2CCCCC2)Oc2ncc(/C=C/c3ccccc3)cc2C1=O,0.2,-0.5,85.0,.,.,.,.
COCC(=O)N1CC[C@@H]2[C@H]1c1cc(-c3ccc(OC)cc3)ccc1N(C)[C@H]2CO,3.9,.,32.3,.,.,.,.
C[C@H]1CN([C@@H](C)CO)S(=O)(=O)c2ccc(C#CC3(O)CCCC3)cc2O[C@H]1CN(C)C(=O)Cc1ccccc1,-1.0,-0.2,-61.5,.,.,.,.
COc1cccc(S(=O)(=O)NCc2ccc(C(=O)O)cc2)c1,.,-0.3,.,.,.,.,.
CN1C(=O)c2cc(NC(=O)c3ccccc3)ccc2OC[C@H]2O[C@@H](CC(=O)O)CC[C@H]21,-0.5,.,3.9,.,.,.,.
CO[C@H]1CN(C)C(=O)c2ccc(NS(=O)(=O)c3cn(C)cn3)cc2OC[C@@H](C)N(C)C[C@H]1C,-1.0,0.1,-24.9,.,.,.,.
